In experiment [1] the target is Toll-like receptor 1/2 (Homo sapiens, UniProt O60603+Q15399). In words: Agonist activity at TLR1/TLR2 in human THP-1 derived macrophages assessed as stimulation of TNF alpha release measured for 4 hrs by ELISA based assay relative to diprovocim-1. Type of experiment: cell-based. Also noted: Activity: concentration or dose not given beside the values. An outline of the steps: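 THP-1 cells differentiated with 100 nM PMA in RPMI/10% FBS for 24 h, washed, then rested 24 h in fresh medium. Seeded at 0.5 × 10⁵ cells/well and exposed to graded compound concentrations for 4 h, with final DMSO held at 0.1%. LPS served as positive control and DMSO as negative control. Supernatant human TNF-α was read by ELISA. EC50 from duplicate means.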
For orientation: ELISA stands for enzyme-linked immunosorbent assay.

In experiment [2] the target is Toll-like receptor 1/2 (Mus musculus) (UniProt Q9QUN7+Q9EPQ1). Briefly: Agonist activity at TLR1/TLR2 in wild type C57BL/6J mouse macrophages assessed as stimulation of TNF alpha release measured for 4 hrs by ELISA based assay relative to diprovocim-1. The settings on record: Macrophage, filed as agonist. More on the design: Activity: concentration or dose not given beside the values. Type of experiment: cell-based. In short, it runs like this: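 Thioglycolate-elicited peritoneal macrophages from wild type C57BL/6J mice, harvested by PBS lavage 4 d after i.p. 4% thioglycolate. Cultured in DMEM/10% FBS at 37 °C, 5% CO2, seeded at 1 × 10⁵ cells/well and exposed to graded compound concentrations for 4 h, with final DMSO ≤0.5% held constant. LPS served as positive control. Supernatant mouse TNF-α was read by ELISA. EC50 from duplicate means.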

The structures appear in SMILES notation.

Consider eleven compounds from ChEMBL document CHEMBL5143728, “Next-Generation Diprovocims with Potent Human and Murine TLR1/TLR2 Agonist Activity That Activate the Innate and Adaptive Immune Response” (J Med Chem, 2022).

Turning to `CC(C)(C)OC(=O)NCCCCCCCCCCCCNC(=O)[C@@H]1CN(C(=O)c2ccc(C(=O)N3C[C@@H](C(=O)N[C@H]4C[C@@H]4c4ccccc4)[C@H](C(=O)N[C@H]4C[C@@H]4c4ccccc4)C3)cc2)C[C@H]1C(=O)N[C@H]1C[C@@H]1c1ccccc1`, the Activity in experiment [1] (filed as agonist) stood at 70%; in experiment [2], 120%.

Consider `O=C(CNC(=O)OCC(Cl)(Cl)Cl)OCCCCCCCCCCCCNC(=O)[C@@H]1CN(C(=O)c2ccc(C(=O)N3C[C@@H](C(=O)N[C@H]4C[C@@H]4c4ccccc4)[C@H](C(=O)N[C@H]4C[C@@H]4c4ccccc4)C3)cc2)C[C@H]1C(=O)N[C@H]1C[C@@H]1c1ccccc1`, for which the Activity in experiment [1] (filed as agonist) is 100%; in experiment [2], 300%.

Regarding `CC(=O)NCC(=O)OCCCCCCCCCCCCNC(=O)[C@@H]1CN(C(=O)c2ccc(C(=O)N3C[C@@H](C(=O)N[C@H]4C[C@@H]4c4ccccc4)[C@H](C(=O)N[C@H]4C[C@@H]4c4ccccc4)C3)cc2)C[C@H]1C(=O)N[C@H]1C[C@@H]1c1ccccc1`, the values for the Activity in experiment [1] (filed as agonist) and in experiment [2] were 90% and 180%, respectively.

Consider `O=C(CNC(=O)C(=O)O)OCCCCCCCCCCCCNC(=O)[C@@H]1CN(C(=O)c2ccc(C(=O)N3C[C@@H](C(=O)N[C@H]4C[C@@H]4c4ccccc4)[C@H](C(=O)N[C@H]4C[C@@H]4c4ccccc4)C3)cc2)C[C@H]1C(=O)N[C@H]1C[C@@H]1c1ccccc1`, for which the figures for the Activity in experiment [1] (filed as agonist) and in experiment [2] were 120% and 250%, respectively.

As for `COC(=O)CNC(=O)OCCCCCCCCCCCCNC(=O)[C@@H]1CN(C(=O)c2ccc(C(=O)N3C[C@@H](C(=O)N[C@H]4C[C@@H]4c4ccccc4)[C@H](C(=O)N[C@H]4C[C@@H]4c4ccccc4)C3)cc2)C[C@H]1C(=O)N[C@H]1C[C@@H]1c1ccccc1`, the Activity in experiment [1] (filed as agonist) and in experiment [2] was 90% each time.

`O=C(CNC(=O)OCC1c2ccccc2-c2ccccc21)OCCCCCCCCCCCCNC(=O)[C@@H]1CN(C(=O)c2ccc(C(=O)N3C[C@@H](C(=O)N[C@H]4C[C@@H]4c4ccccc4)[C@H](C(=O)N[C@H]4C[C@@H]4c4ccccc4)C3)cc2)C[C@H]1C(=O)N[C@H]1C[C@@H]1c1ccccc1`: the values for the Activity in experiment [1] (filed as agonist) and in experiment [2] were 100% and 170%, respectively.

For the compound `C#CCOCC(=O)OCCCCCCCCCCCCNC(=O)[C@@H]1CN(C(=O)c2ccc(C(=O)N3C[C@@H](C(=O)N[C@H]4C[C@@H]4c4ccccc4)[C@H](C(=O)N[C@H]4C[C@@H]4c4ccccc4)C3)cc2)C[C@H]1C(=O)N[C@H]1C[C@@H]1c1ccccc1`, the Activity in experiment [1] came to 30%; in experiment [2], 110%.

As to `CC(C)(C)OC(=O)NCCOCCOCCOCCOCCC(=O)OCCCCCCCCCCCCNC(=O)[C@@H]1CN(C(=O)c2ccc(C(=O)N3C[C@@H](C(=O)N[C@H]4C[C@@H]4c4ccccc4)[C@H](C(=O)N[C@H]4C[C@@H]4c4ccccc4)C3)cc2)C[C@H]1C(=O)N[C@H]1C[C@@H]1c1ccccc1`, the Activity in experiment [1] (filed as agonist) worked out at 90%; in experiment [2] it was 150%.

As for `C[C@H](NC(=O)OC(C)(C)C)C(=O)OCCCCCCCCCCCCNC(=O)[C@@H]1CN(C(=O)c2ccc(C(=O)N3C[C@@H](C(=O)N[C@H]4C[C@@H]4c4ccccc4)[C@H](C(=O)N[C@H]4C[C@@H]4c4ccccc4)C3)cc2)C[C@H]1C(=O)N[C@H]1C[C@@H]1c1ccccc1`, the results for the Activity in experiment [1] (filed as agonist) and in experiment [2] were 80% and 200%, respectively.

Consider `NC(=O)CCCCCCCCCCCNC(=O)[C@@H]1CN(C(=O)c2ccc(C(=O)N3C[C@@H](C(=O)N[C@H]4C[C@@H]4c4ccccc4)[C@H](C(=O)N[C@H]4C[C@@H]4c4ccccc4)C3)cc2)C[C@H]1C(=O)N[C@H]1C[C@@H]1c1ccccc1`, for which the Activity amounted to 110% in experiment [1] (filed as agonist) and 120% in experiment [2].

As for `CC(C)(C)OC(=O)COCCCCCCCCCCCCNC(=O)[C@@H]1CN(C(=O)c2ccc(C(=O)N3C[C@@H](C(=O)N[C@H]4C[C@@H]4c4ccccc4)[C@H](C(=O)N[C@H]4C[C@@H]4c4ccccc4)C3)cc2)C[C@H]1C(=O)N[C@H]1C[C@@H]1c1ccccc1`, the figures for the Activity in experiment [1] (filed as agonist) and in experiment [2] were 100% and 270%, respectively.
